A short description of experiment [1]: Inhibition of activin A (unknown origin) expressed in HEK293 cells transfected with Smad2/3 responsive reporter plasmid incubated for 4 hrs by dual luciferase reporter gene assay. The settings on record: Homo sapiens, HEK293, 4 h. In general terms: Reporter assays use an easily measured gene product as a stand-in for the process of interest.
Experiment [2] has as its target Transforming growth factor beta-1 proprotein (Homo sapiens, UniProt P01137). As to the kind of experiment: Inhibition of TGF beta 1 (unknown origin) expressed in HEK293 cells transfected with Smad2/3 responsive reporter plasmid incubated for 4 hrs by dual luciferase reporter gene assay. The class given is cell-based. The method in brief:
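HEK293 cells co-transfected with Smad-responsive firefly luciferase reporter (pGL4.48[luc2P/SBE/Hygro]) and Renilla control (pGL4.74[hRluc/TK]). Cells starved 8 h in serum-free DMEM, then exposed 4 h to TGF-β1 at 2.5 ng/mL (0.1 nM) with or without peptide (0.025–18 or 0.074–54 μM). SB431542 at 5 μM as positive control. Triplicate means ± SD. IC50 from sigmoidal curve fitting.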

The nature of experiment [3]: Inhibition of GDF-11 (unknown origin) expressed in HEK293 cells transfected with Smad2/3 responsive reporter plasmid incubated for 4 hrs by dual luciferase reporter gene based assay. The settings on record: Homo sapiens, HEK293, 4 h.
Experiment [4] has as its system Mus musculus. As to the kind of experiment: In vivo inhibition of myostatin in C57BL/6J mouse assessed as increase in weight of tibialis anterior muscles normalized with body weight at 0.75 mM, IM administered for 28 days. Type of experiment: functional. The settings on record: time 28.0 day. A digest of the protocol: (§1)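 Wild-type male C57BL/6J mice, 8 weeks old. Single intramuscular injection at day 0: peptide (30 nmol; 0.75 mM in saline, 40 μL) into left tibialis anterior, saline (40 μL) into right TA. TA muscles collected and weighed at day 28, weight normalized to body weight. Increase expressed relative to saline-injected TA (=100%). Mean ± SD, N = 4–5 mice.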

Experiment [5] in a line: In vivo inhibition of myostatin in C57BL/6J mouse assessed as increase in weight of tibialis anterior muscles at 0.75 mM, IM administered for 28 days relative to control. Type of experiment: functional. On the set-up: scale not given: the % may be the effect or the level left. The settings on record: time 28 day. A digest of the protocol:
as §1

Experiment [6] concerns the target T1, Growth/differentiation factor 8 (Homo sapiens, UniProt O14793).
T1 sequence (O14793 whole entry): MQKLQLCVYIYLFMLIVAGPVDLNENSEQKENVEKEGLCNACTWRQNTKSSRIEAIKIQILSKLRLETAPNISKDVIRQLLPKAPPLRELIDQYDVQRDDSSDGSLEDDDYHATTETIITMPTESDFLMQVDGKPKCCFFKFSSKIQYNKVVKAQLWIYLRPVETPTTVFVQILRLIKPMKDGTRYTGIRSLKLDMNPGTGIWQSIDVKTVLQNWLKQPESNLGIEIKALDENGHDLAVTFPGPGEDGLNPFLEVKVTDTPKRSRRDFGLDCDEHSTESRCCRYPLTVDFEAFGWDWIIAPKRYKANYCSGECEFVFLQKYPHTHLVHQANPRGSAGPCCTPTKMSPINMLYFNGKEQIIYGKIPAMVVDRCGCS
As to the kind of experiment: Inhibition of myostatin (unknown origin) expressed in HEK293 cells transfected with Smad2/3 responsive reporter plasmid incubated for 4 hrs by dual luciferase reporter gene based assay. Type of experiment: cell-based.

Active and inactive are the calls of the source. The rule behind the calls is not given here. Non-standard residues stand in square brackets, D forms with d. Residues, ends and D or L forms follow the SMILES beside them. Chg = N[C@H](C(=O)O)C1CCCCC1

Sequence of Transforming growth factor beta-1 proprotein (P01137 279-390 limits assumed): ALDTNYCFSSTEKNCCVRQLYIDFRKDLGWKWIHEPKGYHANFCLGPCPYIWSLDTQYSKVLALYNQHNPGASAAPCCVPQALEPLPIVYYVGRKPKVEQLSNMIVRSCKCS

Consider `CC[C@@H](C)[C@@H](NC(=O)[C@@H](CCCNC(=N)N)NC(=O)[C@@H](Cc1c[nH]c2ccccc12)NC(=O)[C@H](NC(=O)[C@@H](CCCCN)NC(=O)[C@H](NC(=O)[C@@H](CCCNC(=N)N)NC(=O)[C@H](NC(=O)[C@@H](Cc1c[nH]c2ccccc12)NC(=O)[C@@H](CCCNC(=N)N)NC(=O)[C@@H](CCCCN)NC(=O)[C@H](NC(=O)[C@@H](CCCNC(=N)N)NC(=O)[C@H](N)CC(C)C)C1CCCCC1)[C@H](C)CC)C1CCCCC1)[C@H](C)CC)C(=O)N[C@H](Cc1ccc(O)cc1)C(=O)N[C@H](Cc1c[nH]c2ccccc12)C(N)=O`, for which the IC50 was 890 nM in experiment [1], 1600 nM in experiment [2], 630 nM in experiment [3] and 190 nM in experiment [6]. Also, in experiment [4], the result was Active. Moreover, in experiment [5], the Activity was determined as 133%.
With `CC[C@H](C)[C@H](NC(=O)[C@H](CCC(N)=O)NC(=O)[C@@H](NC(=O)[C@H](CCCCN)NC(=O)[C@@H](NC(=O)[C@@H](Cc1c[nH]c2ccccc12)NC(=O)[C@H](CCCNC(=N)N)NC(=O)[C@@H](NC(=O)[C@H](Cc1ccc(O)cc1)NC(=O)[C@@H](N)Cc1c[nH]c2ccccc12)[C@@H](C)CC)[C@@H](C)CC)C1CCCCC1)C(=O)N[C@@H](Cc1c[nH]c2ccccc12)C(=O)N[C@@H](CO)C(=O)N[C@@H](CCCCN)C(=O)N[C@H](C(=O)N[C@@H](CCCNC(=N)N)C(=O)N[C@@H](CC(C)C)C(N)=O)C1CCCCC1` (H-WYIR[dW]IK[Chg]QIWSK[Chg]RL-NH2), the IC50 amounted to 1400 nM in experiment [1], 6700 nM in experiment [2], 1400 nM in experiment [3] and 260 nM in experiment [6]. Further, the result in experiment [4] was Active. For the same compound, the Activity in experiment [5] was found to be 109%.

The term IC50 denotes the concentration at which inhibition is half-maximal.

These data come from ChEMBL document CHEMBL5042555, “Development of Myostatin Inhibitory d-Peptides to Enhance the Potency, Increasing Skeletal Muscle Mass in Mice” (ACS Med Chem Lett, 2022).
